# Experiments:
# [1] = Prodrug activation in human hepatocytes assessed as half life of [[(2S,3S,4R,5R)-5-(2-amino-6-oxo-1H-purin-9-yl)-2,4-difluoro-3-hydroxy-4-methyl-tetrahydrofuran-2-yl]methoxy-hydroxy-phosphoryl]phosphono hydrogen phosphate metabolite at 50 uM incubated for 24 hrs followed by medium replacement measured after 6 hrs by LC-MS/MS analysis; format: ADME, cell-based, Hepatocyte
# Method in brief: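 Primary human hepatocytes acclimated overnight at 37 °C, 5% CO2, then given 50 μM compound for 24 h. Medium replaced with blank medium and cells sampled at 0, 3, 6, 10, 24 and 48 h. Cells washed with cold saline and lysed in 70/30 methanol/water; NTP measured by LC-MS/MS. Half-life obtained by first-order fit of the terminal phase (n = 3).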
# [2] = Prodrug activation in human hepatocytes assessed as [[(2S,3S,4R,5R)-5-(2-amino-6-oxo-1H-purin-9-yl)-2,4-difluoro-3-hydroxy-4-methyl-tetrahydrofuran-2-yl]methoxy-hydroxy-phosphoryl]phosphono hydrogen phosphate metabolite formation at 0.5 to 50 uM incubated for 24 hrs by LC-MS/MS analysis; format: ADME, cell-based, Hepatocyte
# Method in brief: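 Primary human hepatocytes from three donors, acclimated overnight at 37 °C, 5% CO2, incubated 24 h across a range of extracellular compound concentrations. Cells washed with cold saline and lysed in 70/30 methanol/water. Intracellular NTP measured by negative-ion LC-MS/MS against standards spiked into untreated hepatocyte lysate; mean ± standard deviation reported.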
# [3] = Prodrug activation in human hepatocytes assessed as [[(2S,3S,4R,5R)-5-(2-amino-6-oxo-1H-purin-9-yl)-2,4-difluoro-3-hydroxy-4-methyl-tetrahydrofuran-2-yl]methoxy-hydroxy-phosphoryl]phosphono hydrogen phosphate metabolite formation after 24 to 48 hrs by LC-MS/MS analysis; format: ADME, cell-based, Hepatocyte
# [4] = Prodrug activation in human hepatocytes assessed as nucleoside monophosphate metabolite formation per million cells incubated for 24 hrs; format: ADME, cell-based, Hepatocyte
# Method in brief: (§1)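 Primary human hepatocytes (1.5-2 million cells/well) acclimated overnight at 37 °C, 5% CO2, then incubated 24 h with 50 μM extracellular compound. Cells washed with cold 0.9% NaCl and lysed in 70/30 methanol/water. Extract dried and reconstituted, then analysed by LC-MS/MS with an internal standard; reported as pmol per million cells.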
# [5] = Prodrug activation in human hepatocytes assessed as time at which [[(2S,3S,4R,5R)-5-(2-amino-6-oxo-1H-purin-9-yl)-2,4-difluoro-3-hydroxy-4-methyl-tetrahydrofuran-2-yl]methoxy-hydroxy-phosphoryl]phosphono hydrogen phosphate metabolite formation reached steady state at 10 uM incubated for 2 to 72 hrs by LC-MS/MS analysis; format: ADME, cell-based, Hepatocyte
# Method in brief: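 Primary human hepatocytes acclimated overnight at 37 °C, 5% CO2, then continuously incubated with 10 μM compound and sampled over 2-72 h. Cells washed with cold saline and lysed in 70/30 methanol/water. Intracellular NTP quantified by negative-ion LC-MS/MS against standards spiked into untreated hepatocyte lysate.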
# [6] = Cytotoxicity against human A549 cells incubated for 8 days by cellTiter-Glo assay; format: cell-based
# Method in brief: (§2)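 Cells (1×10^5/well) on collagen I-coated wells, first kept 8 days in recommended medium without drug, then exposed to compound for 8 days with refeeding every other day. Viability read by CellTiter-Glo luminescence; CC50 derived by curve fitting.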
# [7] = Prodrug activation in human hepatocytes assessed as [[(2S,3S,4R,5R)-5-(2-amino-6-oxo-1H-purin-9-yl)-2,4-difluoro-3-hydroxy-4-methyl-tetrahydrofuran-2-yl]methoxy-hydroxy-phosphoryl]phosphono hydrogen phosphate metabolite formation per million cells at 50 uM incubated for 24 hrs by LC-MS/MS analysis; format: ADME, cell-based, Hepatocyte; method in brief: as §1
# [8] = Prodrug activation in Beagle dog assessed as [[(2S,3S,4R,5R)-5-(2-amino-6-oxo-1H-purin-9-yl)-2,4-difluoro-3-hydroxy-4-methyl-tetrahydrofuran-2-yl]methoxy-hydroxy-phosphoryl]phosphono hydrogen phosphate metabolite formation in liver at 9.69 mg/kg, po measured at 4 hrs post dose by LC-MS/MS analysis; format: ADME, organism-based, Canis lupus familiaris; settings: in vivo
# Method in brief: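 Male non-naïve beagle dogs (n=2 per time point), fasted overnight, single oral dose of 9.69 mg/kg (5 mg/kg parent nucleoside equivalent) as a solution in 40% PEG400 in water. Animals anesthetized with pentobarbital before liver collection. Liver NTP measured by negative-ion LC-MS/MS against standards spiked into blank liver homogenate.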
# Hepatitis C virus = experiment: Antiviral activity against HCV con1 subgenomic replicon infected in human HuH7 cells assessed as reduction in viral RNA level by qRT-PCR analysis; format: functional, organism-based, Hepacivirus hominis; settings: isolate Con1, Huh-7
# Method in brief: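 Huh-7 cells carrying a subgenomic Con1 HCV replicon (neomycin phosphotransferase, kept under 0.25 mg/ml G418) were exposed to serially diluted compound in DMEM with 2% FBS and 0.5% DMSO, without G418, at 37 °C. Total RNA was extracted and HCV RNA copies were measured by multiplex QRT-PCR (Taqman). EC50 was obtained by 4-parameter curve fit.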
# [9] = Cytotoxicity against human HuH7 cells incubated for 8 days by cellTiter-Glo assay; format: cell-based, Huh-7; method in brief: as §2
# [10] = Selectivity index, ratio of CC50 for human HuH7 cells infected with HCV con1 subgenomic replicon to EC50 for HCV con1 subgenomic replicon; format: toxicity; settings: read-out: Ratio CC50/EC50
# Method in brief: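 Ratio of CC50 (CellTiter-Blue viability after 3 days) to EC50 (HCV RNA by QRT-PCR). Both were measured in Huh-7 Con1 subgenomic replicon cells in DMEM with 2% FBS and 0.5% DMSO at 37 °C.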
# [11] = Cytotoxicity against human HuH7 cells infected with HCV con1 subgenomic replicon assessed as reduction in cell viability measured after 3 days by CellTiter-blue cell viability assay; format: cell-based, Huh-7
# Method in brief: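 Run in the replicon-bearing Huh-7 cells under the same settings as the antiviral read (DMEM, 2% FBS, 0.5% DMSO, no G418, 37 °C). After 3 days of treatment, viability was read with CellTiter-Blue and CC50 was derived by curve fitting.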
# [12] = Cytotoxicity against human MT4 cells incubated for 8 days by cellTiter-Glo assay; format: cell-based; method in brief: as §2
# [13] = Cytotoxicity against human HepG2 cells incubated for 8 days by cellTiter-Glo assay; format: cell-based; method in brief: as §2
# [14] = Cytotoxicity against human HeLa cells incubated for 8 days by cellTiter-Glo assay; format: cell-based; method in brief: as §2
# [15] = Cytotoxicity against human U937 cells incubated for 8 days by cellTiter-Glo assay; format: cell-based, U-937; method in brief: as §2
structure (smiles),measurement,setting,value
CCOc1nc(N)nc2c1ncn2[C@@H]1O[C@](F)(COP(=O)(N[C@@H](C)C(=O)OC(C)C)Oc2ccccc2)[C@@H](O)[C@@]1(C)F (stereo partly specified),t1/2,[1],11.2 h
same,Drug metabolism,[2],Metabolite_Detected
same,Drug metabolism,[3],Metabolite_Notdetected
same,Drug metabolism,[4],89 pmol
same,Time,[5],2 to 16 h
same,CC50 at 192 h,[6],> 100 µM
same,Drug metabolism,[7],271 pmol
same,Drug metabolism,[8],11.2 µM
same,EC50,Hepatitis C virus,0.014 µM
same,CC50 at 192 h,[9],> 100 µM
same,selectivity ratio,[10],> 7000
same,CC50 at 72 h,[11],> 100 µM
same,CC50 at 192 h,[12],92 µM
same,CC50 at 192 h,[13],> 100 µM
same,CC50 at 192 h,[14],> 100 µM
same,CC50 at 192 h,[15],10 µM
